Source: PubChem
zfTRPN1 agonist – zebrafish TRPN1 channel agonists, primary screen, cell-based, HEK293, calcium fluorescence; activation, % at 3 µM; actives 0.18% (n = 220,000); HEK293 zebrafish TRPN1-YFP, Fluo-8 calcium fluorescence; 100% = response to 87 µM carbachol;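 active means activation above its plate's cutoff, the mean activation of test wells on that plate plus 3 SD, cut at about 19% in these data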
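Control set: carbachol 87 µM as high control, DMSO as low control; system: HEK293 stable line with zebrafish TRPN1-YFP; read-out: % activation versus carbachol response; detection: intracellular calcium fluorescence with Fluo-8; doses: single test compound dose, 3 µM nominal, 0.3% DMSO; schedule: dye 1 h 37 °C plus 30 min RT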
GPR7 antagonist – GPR7 receptor antagonists, primary screen, cell-based, fluorescence, single concentration; Neuropeptides B/W receptor type 1 (Homo sapiens), P48145; actives 1.1% (n = 290,000); inhibition, % at 4.4 µM; GPR7-expressing cells, fluorescence antagonist assay; in the data active means inhibition above about 16%, passing the limit was not always enough;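 further: cells stimulated with the agonist NPW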
TAAR1 antagonist – human TAAR1 antagonists, primary screen, Fluo-8 calcium fluorescence, CHO RD-HGA16 cells; antagonist; actives 1.5% (n = 360,000); Trace amine-associated receptor 1 (Homo sapiens), Q96RJ0; inhibition, % at 3 µM;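 active means inhibition above a per-plate cutoff, the mean inhibition of test compounds on that plate plus 3 SD, cut at about 49% in these data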
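Test system: hTAAR1-expressing CHO RD-HGA16 cells, Gα16-coupled; Probe or stimulus: EC80 β-phenethylamine stimulus; Compound dosing: single nominal final test compound concentration of 3 µM; Timing: 140 s kinetic read after compound, 140 s after agonist; Signal: Fluo-8 calcium-sensitive fluorescence; Measure: % inhibition of agonist calcium response; Controls: DMSO and EC80 PEA controls.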
TRPML3 ag – human TRPML3 channel agonists, primary screen, cell-based, HEK293 TRPML3-YFP, Fluo-8 calcium fluorescence, 3 µM; Mucolipin-3 (Homo sapiens), Q8TDD5; 100% = the carbachol control signal; activation, % at 3 µM; actives 0.29% (n = 220,000); AID 1448, 2008;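 active means activation above its plate's cutoff, the mean activation of the plate's test wells plus 3 SD, cut at about 12% in these data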
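Test system: TRPML3-YFP stable HEK293 cells. Doses: single point at 3 µM. Incubation: dye loading 1 h 37 °C then 30 min ambient, 125 s read. Signal: Fluo-8 calcium dye fluorescence, ex 470-495, em 515-575 nm. Measure: percent activation from peak-to-basal fluorescence ratio, scaled between DMSO and carbachol.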
LANA-H2B inh – blockers of LANA interaction with H2A/H2B – biochemical, FP readout, HTS, primary screen; Protein LANA1 (Human herpesvirus 8 type P (isolate GK18)), Q9QR71; actives 0.6% (n = 320,000); cell-free LANA-H2A/H2B peptide, fluorescence polarization; inhibition, % (test concentration not listed); AID 2629, 2010; in the data active means inhibition mostly above about 10%, no sharp cut-off; inactive means mostly below about 6.7%
Target sequence (Q9QR71 whole entry, looked up): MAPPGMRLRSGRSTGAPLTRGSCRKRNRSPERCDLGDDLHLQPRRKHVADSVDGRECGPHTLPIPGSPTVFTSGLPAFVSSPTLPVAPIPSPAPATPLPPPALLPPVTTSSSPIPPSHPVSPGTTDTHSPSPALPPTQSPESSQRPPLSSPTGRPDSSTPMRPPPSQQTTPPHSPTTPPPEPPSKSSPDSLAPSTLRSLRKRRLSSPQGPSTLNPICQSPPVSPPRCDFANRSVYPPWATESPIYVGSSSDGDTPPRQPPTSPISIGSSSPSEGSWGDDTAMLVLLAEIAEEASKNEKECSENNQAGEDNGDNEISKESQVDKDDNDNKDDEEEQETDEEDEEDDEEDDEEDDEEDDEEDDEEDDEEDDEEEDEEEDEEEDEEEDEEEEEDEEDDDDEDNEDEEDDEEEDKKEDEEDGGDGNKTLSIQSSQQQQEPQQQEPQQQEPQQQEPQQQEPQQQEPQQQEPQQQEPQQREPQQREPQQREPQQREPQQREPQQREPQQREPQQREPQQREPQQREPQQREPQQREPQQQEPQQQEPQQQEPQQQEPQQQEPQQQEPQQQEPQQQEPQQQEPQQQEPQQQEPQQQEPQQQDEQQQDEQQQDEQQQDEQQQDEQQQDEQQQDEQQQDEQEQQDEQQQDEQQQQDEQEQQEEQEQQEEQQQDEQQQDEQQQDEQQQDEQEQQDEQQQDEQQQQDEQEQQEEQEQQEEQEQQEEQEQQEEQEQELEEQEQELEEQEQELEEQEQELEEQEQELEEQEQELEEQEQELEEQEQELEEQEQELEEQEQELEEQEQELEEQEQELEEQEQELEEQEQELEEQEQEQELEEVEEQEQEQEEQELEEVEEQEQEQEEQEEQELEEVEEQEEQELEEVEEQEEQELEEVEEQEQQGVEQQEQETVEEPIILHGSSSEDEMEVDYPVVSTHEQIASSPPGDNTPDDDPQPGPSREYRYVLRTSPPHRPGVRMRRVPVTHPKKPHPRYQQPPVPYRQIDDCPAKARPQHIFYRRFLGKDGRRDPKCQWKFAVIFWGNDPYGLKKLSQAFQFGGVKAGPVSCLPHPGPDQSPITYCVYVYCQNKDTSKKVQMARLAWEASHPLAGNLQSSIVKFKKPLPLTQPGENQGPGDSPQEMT
TAAR1 ag – human TAAR1 agonists, primary screen, Fluo-8 calcium fluorescence, CHO RD-HGA16 cells; AID 624467, 2012; vehicle wells 0%, saturating PEA agonist 100%; activation, % at 3 µM; actives 0.99% (n = 360,000); Trace amine-associated receptor 1 (Homo sapiens), Q96RJ0;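 active means activation above the mean activation of all test compounds in the run plus 3 SD, cut at about 38% in these data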
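test system = CHO RD-HGA16 cells carrying human TAAR1 plus Gα16 | schedule = 17-24 h seeding, 75 min 37 °C dye, 30 min RT | compound dosing = 3 µM single concentration | control set = DMSO and PEA EC100 | replicates = n 1 | signal = Fluo-8 fluorescence, 5 s baseline then 140 s kinetic read | measure = percent activation vs PEA EC100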
A number is an active result; - = inactive; . = no result shown; + = active, no number. Sampled rows, rich in hits. Any-hit rate of the full collection: about 3.4%.

SMILES	zfTRPN1 agonist	GPR7 antagonist	TAAR1 antagonist	TRPML3 ag	LANA-H2B inh	TAAR1 ag
O=C(O)Cn1nc(-c2ccccc2)ccc1=O	.	-	-	.	-	-
O=S(=O)(Nc1cccnc1)c1ccc2c(c1)OCCO2	-	20	-	-	-	-
COCCNC(=S)N(CCc1c(C)[nH]c2ccc(F)cc12)Cc1cccs1	-	20	-	-	-	-
O=C(N/N=C/c1ccc(-c2ccccc2Cl)o1)c1ccccc1	-	-	-	-	-	-
Oc1ccccc1OCc1nc2ccccc2s1	-	-	-	-	-	-
COC(=O)c1cc2c(c3c4cc(C)ccc4n(S(=O)(=O)c4cccc(C)c4)c13)C(=O)N(Cc1ccc(N(C)C)cc1)C2	.	.	-	.	.	-
O=C(Cn1cnc2ccccc21)N/N=C/C(Br)=C/c1ccccc1	-	-	49.1	-	-	-
S=C1Cc2ccccc2N1	-	-	-	-	.	42.6
COc1cc(F)cc(-c2ccc3c(c2)c(-c2cccs2)c(-c2cc(OC)cc(OC)c2)n3C)c1	.	.	-	.	-	50
COc1ccc(C(C(=O)NCC2CCCO2)N(Cc2ccco2)C(=O)c2snc(C(N)=O)c2N)cc1OC (stereo not given)	.	-	-	.	-	-
Cc1ccc(OCC(=O)N(C)Cc2ccccc2)c([N+](=O)[O-])n1	-	-	-	-	16.6	-
Cn1cccc1/C=C1\SC(=S)N(NC(=O)c2ccccc2)C1=O	-	-	-	-	+	-
Cc1cc(C(=O)CSc2nc(N)cc(=O)[nH]2)c(C)n1CCc1ccc(F)cc1	-	-	-	-	-	-
CC1(Cc2ccccc2Cl)C(=O)Nc2cc(-c3ccccc3Cl)ccc21 (stereo not given)	.	.	51	.	.	-
O=C(c1cnc(N2CCN(c3ncccn3)CC2)c2ccccc12)N1CCN(c2ccccn2)CC1	-	-	61	-	-	-
COc1ccc(CN2C(=O)c3ccccc3C2=O)cc1C(=O)N(C)CC(=O)Nc1ccc(F)cc1	.	.	-	.	-	-
Cc1cc(C)cc(N(CC(=O)NC2CCCC2)C(=O)CCC(=O)Nc2nc(C)cs2)c1	.	-	-	.	-	43
CC(=O)c1cccc(NC(=O)c2ccc(NC(=O)CCS(=O)(=O)c3cccs3)cc2)c1	.	-	52	.	-	-
CCCCCn1nc(-c2ccccc2)c2nc3ccccc3nc21	-	-	-	-	30	-
O=C(c1ccc([N+](=O)[O-])cc1)N(Cc1ccc(Br)cc1)N1C(=O)CCCC1=O	47	-	-	95	-	-
CC1(C(=O)NCc2ccccc2)CSCC(=O)N1C1CC1 (stereo not given)	.	.	-	.	.	-
Cc1cccc(NC(=O)c2cccc(S(=O)(=O)N(C)C3CCCCC3)c2)n1	.	.	-	.	.	-
O=c1[nH][nH]c(=O)c2cc([N+](=O)[O-])ccc12	.	.	-	.	40.3	-
CC1CCCN(Cc2nc3c(c(=O)n(C)c(=O)n3C)n2CC(N)=O)C1 (stereo not given)	-	-	-	-	13	-
CN(c1cccc(Cl)c1)S(=O)(=O)c1cccc(C(=O)Nc2nc3ccccc3[nH]2)c1	-	-	61	-	-	-
SMILES	zfTRPN1 agonist	GPR7 antagonist	TAAR1 antagonist	TRPML3 ag	LANA-H2B inh	TAAR1 ag
CCCC1C2CN(C(C)C)CC=C2C(C#N)=C(N)C1(C#N)C#N (stereo not given)	-	-	-	-	30	-
CCOc1cc(C)c(S(=O)(=O)NC2CC(C)(C)NC(C)(C)C2)cc1C	-	-	-	-	-	-
Cc1ccc(S(=O)(=O)N2CC3(O)CN(C(=O)OC(C)C)N(C(=O)OC(C)C)CC3(OC(=O)NC3CCCC3)C2)cc1 (stereo not given)	.	.	49	.	.	-
CCOc1cc2c(cc1/C=C/c1noc(C)c1[N+](=O)[O-])OC(C)C2 (stereo not given)	.	-	-	.	-	-
COC(=O)c1cc2c(c3c4cc(F)ccc4n(S(=O)(=O)c4cccc(C)c4)c13)C(=O)N(c1ccc(OC)cc1)C2	.	.	-	.	.	-
CCOc1ccccc1-n1nnnc1SCc1nc2ccccc2s1	-	-	53	-	-	-
CCNc1nc(-c2sc(NC(=O)C(C)(C)C)nc2C)c(-n2cc(-c3ccccc3)nn2)s1	.	.	74.9	.	.	-
